HSP90 refold inh: blocks HSP90-mediated luciferase refolding in reticulocyte lysate; 290,000 compounds, 0.91% hits; Rabbit reticulocyte lysate, luciferase refolding luminescence, 3 h; inhibition, % at 5.6 µM;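 active = inhibition above the screen-wide mean plus 3 SD, computed separately per campaign, cut at about 16% in these data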;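 also: 0% = DMSO wells and 100% = 60 µM geldanamycin wells; inhibitors lower the luminescence because luciferase stays unfolded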
FLuc act counter: affects firefly luciferase, flagging false hits in luciferase stimulation screens; P08659; ATPlite luciferase biochemical, luminescence, 10 min; 0 = ATP-free wells, 1 = DMSO control; activation factor at 10 µM; 200,000 tested, under 10 active; AID 1027;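 active = luciferase activation factor, scaled between plate controls, of at least 2 with compound at 10 µM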
Target sequence (P08659 whole entry, looked up): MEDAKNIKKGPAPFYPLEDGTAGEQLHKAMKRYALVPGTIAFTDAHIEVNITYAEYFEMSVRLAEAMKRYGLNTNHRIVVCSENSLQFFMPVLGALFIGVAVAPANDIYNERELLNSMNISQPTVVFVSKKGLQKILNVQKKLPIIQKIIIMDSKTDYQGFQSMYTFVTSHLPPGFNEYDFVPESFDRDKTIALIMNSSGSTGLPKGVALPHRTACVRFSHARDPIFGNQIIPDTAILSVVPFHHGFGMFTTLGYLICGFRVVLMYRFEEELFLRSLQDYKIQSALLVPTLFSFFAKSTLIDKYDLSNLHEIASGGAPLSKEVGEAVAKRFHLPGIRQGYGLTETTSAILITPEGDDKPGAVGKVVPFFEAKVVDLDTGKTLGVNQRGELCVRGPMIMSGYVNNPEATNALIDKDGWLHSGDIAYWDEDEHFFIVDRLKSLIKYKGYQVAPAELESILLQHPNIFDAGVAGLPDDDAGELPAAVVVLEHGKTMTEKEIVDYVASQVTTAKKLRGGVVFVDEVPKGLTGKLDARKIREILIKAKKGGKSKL
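Material: Luciferase/luciferin reagent mix | Doses: Test compounds dosed from 2 mM stocks in 100% DMSO | Timing: 10 min incubation after luciferase reagent addition, room temperature | Measured by: Luminescence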
TRAIL sens C8: caspase-8 TRAIL sensitization | NB7+C8 cells + TRAIL, ATPlite viability luminescence | inhibition (viability loss, TRAIL sensitization), % at 10 µM | 360,000 compounds, 1% hits | AID 624354;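 active = compounds causing at least 50% loss of cell viability in the single-dose screen, relative to plate controls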
FLuc inh counter: counter-screen for luciferase assay inhibitors: firefly luciferase inhibition; AID 1006; 200,000 compounds, 1.5% hits; inhibition, % at 10 µM; ATPLite firefly luciferase biochemical luminescence, 10 min; P08659;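 active = inhibition above about 50% when tested at 10 µM, limit read from the data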
PPC-1+TRAIL kill: compounds killing PPC-1 cancer cells with TRAIL present (potentiator screen, no TRAIL-free arm); PPC-1 cells + TRAIL, ATPLite viability luminescence; cell killing (% activity), % at 4 µM or 5 µM; 220,000 compounds, 0.41% hits;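 active = cell killing above 50% in the first pass at 4 µM, then a duplicate retest at 5 µM averaging 50% or more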;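 also: plate controls were cells with TRAIL plus DMSO for no effect and medium-only wells lacking cells for full effect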
* hit, by the source's call; nt = no result given. The list is not random: actives were taken first. Their share in the collection is about 2%.

SMILES	HSP90 refold inh	FLuc act counter	TRAIL sens C8	FLuc inh counter	PPC-1+TRAIL kill
CC(C)(C)C1CCN2CCC[C@](c3ccccc3)(C1)C2OCCCO (stereo partly drawn)	nt	nt	-11	nt	nt
Cc1ccc(C(=O)COC(=O)CNC(=O)c2cccs2)cc1	0	1.1	-7	-8	20
OC[C@H]1O[C@@H](n2cnc3c(NCc4ccco4)ncnc32)[C@H](O)[C@@H]1O	nt	nt	48	nt	nt
COc1ncccc1-c1nnn(-c2ccc(F)cc2)n1	3	0.5	28	51*	21
COc1cc(C(=O)Nc2c(C(=O)O)[nH]c3ccc(Br)cc23)cc(OC)c1OC	-3	nt	4	nt	nt
COc1cc(SC)ccc1C(=O)Nc1ccc(C)cc1	2	0.5	25	54*	23
Cc1cc(-c2nc(-c3ccc(C(C)(C)C)cc3)no2)no1	-5	nt	3	nt	22
CCOc1ccc(OCC(=O)Nc2cccc(S(=O)(=O)NC3=NCCC3)c2)cc1	nt	nt	63*	nt	nt
O=C(O)c1cc(NC(=O)c2ccc([N+](=O)[O-])cc2)cc(NC(=O)c2ccc([N+](=O)[O-])cc2)c1	-6	nt	1	nt	nt
COc1ccc(/C=N/OC(=O)Nc2ccccc2OC)cc1	5	0.2	52*	84*	29
O=C(Nc1ccncc1)c1cc2ccccc2cc1O	nt	nt	30	nt	nt
O=C(NCCN1C(=O)S/C(=C\c2ccc(Cl)c([N+](=O)[O-])c2)C1=O)C1=COCCO1	nt	nt	55*	nt	nt
CCn1cc(C(=O)N2CCN(c3ccc(C(C)=O)cc3)CC2)c2cc(OC)c(OC)cc2c1=O	-1	1.1	-6	-5	21
O=C1Nc2cc(C(=O)NCCN3CCCCCC3)ccc2S/C1=C/c1ccccc1F	nt	nt	52*	nt	nt
CC(C)OC(=O)c1ccc(NCc2cc(O)ccc2O)cc1	nt	nt	73*	nt	nt
O=C(Nc1cccc2ccccc12)c1csc([C@@H]2C[C@H](O)[C@@H](CO)O2)n1	nt	nt	-3	nt	nt
O=C(O)c1cccc(N/N=C/c2sc(N3CCOCC3)nc2-c2ccccc2)c1	6	0.4	20	60*	5
Cc1ccc(-n2c(C)cc(C(=O)COC(=O)c3ccc[nH]c3=O)c2C)cc1C	-2	0.4	37	65*	26
Clc1c(-c2ccccc2)nnn1-c1ccccc1	-3	0.3	21	69*	9
Cc1cc(C)n(-c2ccc(C(=O)Nc3ccc(C)c(S(=O)(=O)N4CCOCC4)c3)cc2)n1	0	nt	53*	nt	22
O=S1(=O)CCN(CCCCc2ccccc2)CC1	nt	nt	-1	nt	nt
O=C(Nc1ccc(Br)cc1)c1ccc2c(c1)OCO2	1	nt	16	nt	nt
O=C(Nc1ccc(N2CCOCC2)cc1N1CCOCC1)c1cccs1	5	1	3	-1	18
Cc1cc(=O)[nH]c(SCC(=O)Nc2c(C)n(C)n(-c3ccccc3)c2=O)c1C#N	nt	nt	-9	nt	nt
COc1cc(NC(=S)N2CCCC2)cc(OC)c1	17*	nt	12	nt	nt
SMILES	HSP90 refold inh	FLuc act counter	TRAIL sens C8	FLuc inh counter	PPC-1+TRAIL kill
Cc1ccc(-c2cc(C(=O)N3CCN(c4ncccn4)CC3)c3ccccc3n2)cc1	0	0.4	67*	62*	44
CCOC(=O)c1c(/N=C/C2=C(O)CC(C)(C)CC2=O)sc(C(C)=O)c1C	-4	1	-12	0	7
O=c1[nH]c(/C=C/c2ccc(Br)cc2)nc2ccccc12	0	nt	78*	nt	nt
Cc1cc(=O)oc2cc(OCC(=O)Nc3nccs3)ccc12	6	nt	8	nt	nt
O=C(CSc1ncnc2ccccc12)NCc1ccco1	-2	1.1	-10	-10	19
Cc1c(C)c2c(OCC(=O)Nc3cccnc3)cc3c(c2oc1=O)CCC(C)(C)O3	0	nt	11	nt	nt
COc1ccccc1C(CNc1ccc(S(=O)(=O)N2CCCC2)cc1[N+](=O)[O-])N(C)C (stereo not drawn)	1	nt	65*	nt	nt
Nn1c(SCC(=O)Nc2ccc3c(c2)OCCO3)nncc1=O	-3	nt	-3	nt	nt
O=C(Nc1ccc(N2CCCCC2)cc1)c1ccc2c(c1)OCCO2	4	0.4	36	65*	38
O=C(CNC1CCCCC1)Nc1cc(S(=O)(=O)N2CCOCC2)ccc1Cl	1	1.1	17	-8	0
CCCCN1C(=O)C(=O)N(CC(=O)c2ccc3c(c2)CCCC3)C1=O	nt	nt	-5	nt	nt
Cc1nn(-c2ccccc2)c(Cl)c1/C=N/Nc1nc2ccccc2[nH]1	-3	0.4	35	65*	30
S=C(Nc1ccc(Br)cc1Cl)N1CCN(c2ccccn2)CC1	0	nt	-2	nt	nt
Cc1cc(/C=N/NC(=O)c2cccc([N+](=O)[O-])c2)c(C)n1-c1ccccc1	0	0.3	-1	66*	25
COc1cccc(N/C=C/C(=O)c2ccc(Cl)cc2)c1	-6	0.2	53*	83*	53*
CN1CCN(S(=O)(=O)c2ccc(N(C)Cc3cccc(F)c3)nc2)CC1	nt	nt	-10	nt	nt
COc1ccc2[nH]cc(S(=O)(=O)c3ccc(C)cc3)c2c1	-1	1.1	-9	-5	-19
C=C1[C@@H](OC(C)=O)C=C[C@@]2(C)C=CC(=O)[C@@](C)(OC(C)=O)[C@@H]2[C@@H](OC(C)=O)[C@]2(O)[C@@H](C)C(=O)O[C@H]2[C@H]1Cl	nt	nt	6	nt	nt
O=C(COC(=O)COc1ccccc1[N+](=O)[O-])Nc1ccc2c(c1)OCO2	nt	nt	-13	nt	nt
O=C(Nc1ccccc1)c1cc(C2CCCN(C(=O)C3CC3)C2)on1 (stereo not drawn)	nt	nt	51*	nt	nt
O=C(Nc1ccc(N2CCCC2)c(Cl)c1)c1ccc([N+](=O)[O-])o1	3	0.7	88*	29	50
O=c1[nH]c2ccccc2cc1-c1nnn(-c2ccc(F)cc2)n1	-4	0.4	62*	65*	50
O=[N+]([O-])c1c(Nc2ccccn2)cc(Cl)c2nonc12	12	nt	85*	nt	18
CCCn1c(C)cc(C(=O)COC(=O)c2ccc[nH]c2=O)c1C	2	0.3	54*	65*	15
COc1ccc(C(=O)Nc2ccc3[nH]ncc3c2)cc1	14	nt	75*	nt	nt
SMILES	HSP90 refold inh	FLuc act counter	TRAIL sens C8	FLuc inh counter	PPC-1+TRAIL kill
CCc1nnc(NC(=O)c2ccc(OC)cc2)s1	15	0.2	8	83*	31
COCC(=O)OC1CCn2c1nc1c2C(=O)C(C)=C(NC(C)=O)C1=O (stereo not drawn)	nt	nt	69*	nt	nt
CCCn1c(N)c(N(CCOC)C(=O)c2ccc(S(=O)(=O)N3CCOCC3)cc2)c(=O)[nH]c1=O	nt	nt	-14	nt	nt
Cc1cccc(NC(=O)c2ccc([N+](=O)[O-])s2)c1C	-1	1	4	1	23
O=[N+]([O-])c1cccc(C=NNc2ccc3ccccc3n2)c1O	nt	nt	57*	nt	nt
COc1ccc(C/C(N)=N/OC(=O)c2cccs2)cc1	-2	1	-3	0	-16
O=C(c1ccco1)N(Cc1cc2ccccc2[nH]c1=O)C1CCCCC1	3	1.1	-9	-6	20
CC(C)(C(=O)N1CCC1(C)C(=O)NS(=O)(=O)c1cccc(C#N)c1)c1ccccc1 (stereo not drawn)	nt	nt	-8	nt	nt

Screening results (PubChem BioAssay)
